Results taken from ChEMBL document CHEMBL3425508, “Discovery of potent hexapeptide agonists to human neuromedin u receptor 1 and identification of their serum metabolites” (ACS Med Chem Lett, 2015).
pEC50: −log10 of the molar value. One block for each molecule: values may come before it. Active and inactive are the calls of the source. The rule behind the calls is not given here. Non-standard residues stand in square brackets, D forms with d. Residues, ends and D or L forms follow the SMILES beside them. *: point of attachment. Propanoyl(3-(3-pyridyl)) = O=C(CCc1cccnc1)*; Phe(4-F) = N[C@@H](Cc1ccc(F)cc1)C(=O)O; 2Nal = N[C@@H](Cc1ccc2ccccc2c1)C(=O)O; Acetyl(2-thienyl) = O=C(Cc1cccs1)*; 4Pal = N[C@@H](Cc1ccncc1)C(=O)O; 2Thi = N[C@@H](Cc1cccs1)C(=O)O

Key:
Neuromedin-U receptor 2 [1] = molecular target: T1, Neuromedin-U receptor 2 (Homo sapiens, UniProt Q9GZQ4); experiment: Agonist activity at human NMUR2 expressed in CHO cells assessed as intracellular calcium flux at 1 and 10 nM by Fluo-4 AM dye based fluorometric imaging method relative to 1000 nM human neuromedin U; type: functional, cell-based
T1 sequence (Q9GZQ4 whole entry): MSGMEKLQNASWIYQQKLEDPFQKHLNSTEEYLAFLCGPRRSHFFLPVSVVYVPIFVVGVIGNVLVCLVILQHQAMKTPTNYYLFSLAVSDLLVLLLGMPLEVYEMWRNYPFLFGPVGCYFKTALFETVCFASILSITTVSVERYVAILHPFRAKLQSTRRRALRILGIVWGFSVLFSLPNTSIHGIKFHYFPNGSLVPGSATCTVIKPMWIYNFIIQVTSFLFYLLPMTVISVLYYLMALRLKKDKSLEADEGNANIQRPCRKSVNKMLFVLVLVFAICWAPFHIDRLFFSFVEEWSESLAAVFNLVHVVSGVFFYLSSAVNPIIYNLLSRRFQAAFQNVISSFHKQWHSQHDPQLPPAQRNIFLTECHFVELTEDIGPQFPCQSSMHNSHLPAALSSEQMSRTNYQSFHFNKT

Serum [2] = experiment: Drug metabolism in 25% rat serum assessed as cleavage at Arg(5)-Asn(6) site at 1 mM at 37 degC by RP-HPLC method; type: ADME, cell-free; settings: 1000 µM
Outline: (§1)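 Peptides incubated in 25% rat serum at 37 °C and sampled over time (10, 30, 60 min). Samples extracted on Sep-Pak C18 cartridges and analysed by C18 RP-HPLC with UV detection at 220 nm. Metabolites identified by mass spectrometry. Recovery of intact peptide measured at 10 or 60 min, in triplicate.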

[3] = Drug metabolism in 25% rat serum assessed as drug recovery at 1 mM incubated for 10 mins at 37 degC by RP-HPLC method; type: ADME, cell-free; settings: read-out: Drug recovery; outline: as §1
Serum [4] = experiment: Drug metabolism in 25% rat serum assessed as formation of 2-thienylacetyl-Trp1-Phe2-Arg3-Pro4-Arg5-OH at 1 mM at 37 degC by RP-HPLC method; type: ADME, cell-free; settings: 1000 µM; outline: as §1
Serum [5] = experiment: Drug metabolism in 25% rat serum assessed as cleavage at Phe(2)-Arg(3) site at 1 mM at 37 degC by RP-HPLC method; type: ADME, cell-free; settings: 1000 µM; outline: as §1
Serum [6] = experiment: Drug metabolism in 25% rat serum assessed as formation of 2-thienylacetyl-Trp1-Phe2-OH at 1 mM at 37 degC by RP-HPLC method; type: ADME, cell-free; settings: 1000 µM; outline: as §1
[7] = molecular target: T2, Neuromedin-U receptor 1 (Homo sapiens) (UniProt Q9HB89); experiment: Agonist activity at human NMUR1 expressed in CHO cells assessed as intracellular calcium flux at 1 and 10 nM by Fluo-4 AM dye based fluorometric imaging method relative to 1000 nM human neuromedin U; type: functional, cell-based
T2 sequence (whole entry): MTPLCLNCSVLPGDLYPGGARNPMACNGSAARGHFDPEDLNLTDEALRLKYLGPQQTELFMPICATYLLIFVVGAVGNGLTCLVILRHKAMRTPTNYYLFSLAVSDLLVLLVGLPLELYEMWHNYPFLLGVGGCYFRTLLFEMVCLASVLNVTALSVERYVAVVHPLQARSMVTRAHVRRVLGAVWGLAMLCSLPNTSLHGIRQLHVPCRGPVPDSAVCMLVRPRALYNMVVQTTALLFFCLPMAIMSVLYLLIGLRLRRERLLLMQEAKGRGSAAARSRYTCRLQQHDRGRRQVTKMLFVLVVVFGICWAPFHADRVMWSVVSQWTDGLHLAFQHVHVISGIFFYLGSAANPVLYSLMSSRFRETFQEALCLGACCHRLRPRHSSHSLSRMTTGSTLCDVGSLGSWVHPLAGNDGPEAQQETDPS

Serum [8] = experiment: Retention time in 25% rat serum treated with 1 mM (S)-2-((S)-2-((S)-1-((S)-2-((S)-2-((S)-3-(1H-indol-3-yl)-2-(2-(thiophen-2-yl)acetamido)propanamido)-3-(4-fluorophenyl)propanamido)-5-guanidinopentanoyl)pyrrolidine-2-carboxamido)-5-guanidinopentanamido)succinamide incubated for 10 mins at 37 degC by RP-HPLC method; type: ADME, cell-free; outline: as §1
[9] = Drug metabolism in 25% rat serum assessed as drug recovery at 1 mM incubated for 60 mins at 37 degC by RP-HPLC method; type: ADME, cell-free; settings: read-out: Drug recovery; outline: as §1
Serum [10] = experiment: Drug degradation in 25% human serum at 1 mM at 37 degC by RP-HPLC method; type: ADME, cell-free; settings: 1000 µM, TDE = time-dependent effect
Neuromedin-U receptor 2 [11] = molecular target: T1, Neuromedin-U receptor 2; experiment: Intrinsic agonist activity at human NMUR2 expressed in CHO cells assessed as intracellular calcium flux at by Fluo-4 AM dye based fluorometric imaging method; type: functional, cell-based
Outline: (§2)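 Dose–response Ca2+ mobilization in CHO cells stably expressing human NMUR1 or NMUR2. Peptides run at 10^-12–10^-6 M with hNMU as reference. EC50 and intrinsic activity derived from the curves. Triplicate determinations.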

Neuromedin-U receptor 1 = molecular target: T3, Neuromedin-U receptor 1 (Homo sapiens, UniProt Q9HB89); experiment: Agonist activity at human NMUR1 expressed in CHO cells assessed as intracellular calcium flux at by Fluo-4 AM dye based fluorometric imaging method; type: functional, cell-based; outline: as §2
T3 sequence (Q9HB89 whole entry): T2 sequence (whole entry)

[12] = molecular target: T2, Neuromedin-U receptor 1 (Homo sapiens); experiment: Intrinsic agonist activity at human NMUR1 expressed in CHO cells assessed as intracellular calcium flux at by Fluo-4 AM dye based fluorometric imaging method; type: functional, cell-based; outline: as §2
Neuromedin-U receptor 2 [13] = molecular target: T1, Neuromedin-U receptor 2; experiment: Agonist activity at human NMUR2 expressed in CHO cells assessed as intracellular calcium flux at by Fluo-4 AM dye based fluorometric imaging method; type: functional, cell-based; outline: as §2
Serum [14] = experiment: Drug metabolism in 25% rat serum assessed as cleavage at C-terminal Arg-Asn site at 1 mM at 37 degC by RP-HPLC method; type: ADME, cell-free; settings: 1000 µM; outline: as §1

Molecule: N=C(N)NCCC[C@H](NC(=O)[C@@H]1CCCN1C(=O)[C@H](CCCNC(=N)N)NC(=O)[C@H](Cc1ccccc1)NC(=O)[C@H](Cc1c[nH]c2ccccc12)NC(=O)Cc1cccs1)C(=O)N[C@@H](CC(N)=O)C(N)=O ({Acetyl(2-thienyl)}-WFRPRN-NH2)
Activity (Neuromedin-U receptor 2 [1]): Active
Drug metabolism (Serum [2]): metabolite_detected
remaining at 10 min, 1000 µM [3]: 39.8%
Drug metabolism (Serum [4]): metabolite_detected
Drug metabolism (Serum [5]): metabolite_detected
Drug metabolism (Serum [6]): metabolite_detected
Activity [7]: Active

Molecule: N=C(N)NCCC[C@H](NC(=O)[C@@H]1CCCN1C(=O)[C@H](CCCNC(=N)N)NC(=O)[C@H](Cc1ccncc1)NC(=O)[C@H](Cc1c[nH]c2ccccc12)NC(=O)Cc1cccs1)C(=O)N[C@@H](CC(N)=O)C(N)=O ({Acetyl(2-thienyl)}-W[4Pal]RPRN-NH2)
Activity (Neuromedin-U receptor 2 [1]): inactive
Activity [7]: inactive

Molecule: N=C(N)NCCC[C@H](NC(=O)[C@@H]1CCCN1C(=O)[C@H](CCCNC(=N)N)NC(=O)[C@H](Cc1ccc(F)cc1)NC(=O)[C@H](Cc1c[nH]c2ccccc12)NC(=O)Cc1cccs1)C(=O)O ({Acetyl(2-thienyl)}-W[Phe(4-F)]RPR-OH)
Retention_time (Serum [8]): 43.7 min
remaining at 1 h, 1000 µM [9]: 54%

Molecule: N=C(N)NCCC[C@H](NC(=O)[C@@H]1CCCN1C(=O)[C@H](CCCNC(=N)N)NC(=O)[C@H](Cc1ccccc1)NC(=O)[C@H](Cc1ccc2ccccc2c1)NC(=O)CCc1cccnc1)C(=O)N[C@@H](CC(N)=O)C(N)=O ({Propanoyl(3-(3-pyridyl))}-[2Nal]FRPRN-NH2)
Activity (Neuromedin-U receptor 2 [1]): Active

Molecule: Ac-FFRPRN-NH2
Activity (Neuromedin-U receptor 2 [1]): inactive
Activity [7]: inactive

Molecule: H-FRVDEEFQSPFASQSRGYFLFRPRN-NH2
Drug metabolism (Serum [14]): metabolite_detected
pEC50 (Neuromedin-U receptor 1): 9.85

Now from value to molecule:

Activity (Neuromedin-U receptor 2 [1]): inactive
Activity [7]: inactive
Molecule: N=C(N)NCCC[C@H](NC(=O)[C@@H]1CCCN1C(=O)[C@H](CCCNC(=N)N)NC(=O)[C@H](Cc1c[nH]cn1)NC(=O)[C@H](Cc1c[nH]c2ccccc12)NC(=O)Cc1cccs1)C(=O)N[C@@H](CC(N)=O)C(N)=O ({Acetyl(2-thienyl)}-WHRPRN-NH2)

Activity (Neuromedin-U receptor 2 [1]): Active
Activity [7]: Active
Molecule: N=C(N)NCCC[C@H](NC(=O)[C@@H]1CCCN1C(=O)[C@H](CCCNC(=N)N)NC(=O)[C@H](Cc1cccs1)NC(=O)[C@H](Cc1c[nH]c2ccccc12)NC(=O)Cc1cccs1)C(=O)N[C@@H](CC(N)=O)C(N)=O ({Acetyl(2-thienyl)}-W[2Thi]RPRN-NH2)

Drug degradation (Serum [10]): tde
Activity (Neuromedin-U receptor 2 [1]): Active
Intrinsic activity (Neuromedin-U receptor 2 [11]): 82%
pEC50 (Neuromedin-U receptor 1): 10.08
Drug metabolism (Serum [2]): metabolite_detected
remaining at 10 min, 1000 µM [3]: 42.7%
Intrinsic activity [12]: 95%
Drug metabolism (Serum [5]): metabolite_detected
Activity [7]: Active
pEC50 (Neuromedin-U receptor 2 [13]): 8.59
Molecule: N=C(N)NCCC[C@H](NC(=O)[C@@H]1CCCN1C(=O)[C@H](CCCNC(=N)N)NC(=O)[C@H](Cc1ccc(F)cc1)NC(=O)[C@H](Cc1c[nH]c2ccccc12)NC(=O)Cc1cccs1)C(=O)N[C@@H](CC(N)=O)C(N)=O ({Acetyl(2-thienyl)}-W[Phe(4-F)]RPRN-NH2)

Activity (Neuromedin-U receptor 2 [1]): Active
Activity [7]: Active
Molecule: N=C(N)NCCC[C@H](NC(=O)[C@@H]1CCCN1C(=O)[C@H](CCCNC(=N)N)NC(=O)[C@H](Cc1ccccc1)NC(=O)[C@H](Cc1ccccc1)NC(=O)CCc1cccnc1)C(=O)N[C@@H](CC(N)=O)C(N)=O ({Propanoyl(3-(3-pyridyl))}-FFRPRN-NH2)

Drug metabolism (Serum [2]): metabolite_notdetected
remaining at 10 min, 1000 µM [3]: 37%
Drug metabolism (Serum [5]): metabolite_notdetected
Molecule: H-FLFRPRN-NH2
